Assay results as given in ChEMBL document CHEMBL1795269, “Novel (E)-5-styryl-2,2'-bithiophene derivatives as ligands for β-amyloid plaques” (Eur J Med Chem, 2011).
Activity calls are given as the source filed them. No cut-off for these calls is given here.

How the values were obtained:
[1] = Displacement of [125I]-TZDM from amyloid beta 1 to 42 after 2 hrs by gamma counting
In short: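 Aβ1-42 aggregated at 0.25 mg/mL in pH 7.4 buffer (10 mM sodium phosphate, 1 mM EDTA), 37 °C for 42 h with shaking. Fibrils (28 nM final) mixed with [125I]TZDM and inhibitor (10^-5 to 10^-10 M in EtOH) in PBS (0.2 M, pH 7.4). Incubated 2 h at 37 °C; nonspecific binding taken with 100 nM TZDM. Bound and free separated by vacuum filtration through glass fibre filters, washed with cold PBS containing 10% ethanol, then counted; Ki reported.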

Mus musculus [2] = species: Mus musculus; assay: Binding affinity to amyloid beta in APP/PS1 transgenic C57 mouse brain cortex at 5 uCi/100 uL after 30 mins by autoradiography; assay type: tissue-based; details: tested as the 125I-labelled form
In short: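 Deparaffinized transgenic mouse brain sections incubated 30 min at room temperature with [125I]-labelled tracer (5 μCi/100 μL). Washed with saturated Li2CO3 in 40% EtOH for 3 min, then 40% EtOH for 3 min, then rinsed 30 s in water. Plaques checked afterwards by thioflavin-S (1 μM) fluorescence staining of the same sections.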

Mus musculus [3] = species: Mus musculus; assay: Binding affinity to amyloid beta in APP/PS1 transgenic C57 mouse brain at 1 uM after 10 mins by fluorescence assay; assay type: tissue-based
In short: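 Paraffin-embedded brain sections (10 μm) from APP/PS1 C57 transgenic mouse, deparaffinized through xylene and graded ethanol, then PBS (0.2 M, pH 7.4) 30 min. Sections incubated 10 min with compound (1 μM in 20% ethanol), washed with 50% ethanol and PBS. Confocal fluorescence read at excitation 405 nm, 505 nm long-pass. Plaques confirmed with thioflavin-S (1 μM) on adjacent sections.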

Compound | Ki [1] | inhibition [1] | Activity (Mus musculus [2]) | Activity (Mus musculus [3])
Fc1ccc(/C=C/c2ccc(-c3ccc(I)s3)s2)cc1 | 0.55 nM | Dose-dependent effect | – | –
COc1ccc(/C=C/c2ccc(-c3ccc(I)s3)s2)cc1 | 0.3 nM | Dose-dependent effect | Active | –
Brc1ccc(/C=C/c2ccc(-c3ccc(I)s3)s2)cc1 | 0.19 nM | Dose-dependent effect | – | –
Cc1ccc(/C=C/c2ccc(-c3ccc(I)s3)s2)cc1 | 0.8 nM | Dose-dependent effect | – | –
Fc1ccc(/C=C/c2ccc(-c3ccc(Br)s3)s2)cc1 | 0.81 nM | Dose-dependent effect | – | –
Nc1ccc(/C=C/c2ccc(-c3cccs3)s2)cc1 | 41 nM | Dose-dependent effect | – | –
Cc1ccc(/C=C/c2ccc(-c3ccc(Br)s3)s2)cc1 | 0.45 nM | Dose-dependent effect | – | –
CN(C)c1ccc(/C=C/c2ccc(-c3cccs3)s2)cc1 | 0.73 nM | Dose-dependent effect | – | Active
